The values below come from ChEMBL document CHEMBL3352470, “New ent-kauranes from the fruits of Annona glabra and their inhibitory nitric oxide production in LPS-stimulated RAW264.7 macrophages” (Bioorg Med Chem Lett, 2015).

Series [1] concerns RAW264.7. Kind of series: Inhibition of LPS-induced nitric oxide production in mouse RAW264.7 cells at 30 uM after 24 hrs by Griess assay relative to vehicle-treated control. In kind it is functional. The conditions noted are these: RAW264.7, 24 h. Summed up:
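RAW 264.7 cells were seeded at 5×10^5 cells/mL. After 3 h they were pretreated with compound at 3, 10 and 30 µM, then 1 µg/mL LPS was added for 24 h. Supernatant nitrite was measured by the Griess reaction. Controls were unstimulated cells, LPS alone and dexamethasone. Values are mean ± SD of three independent experiments.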
On the technique in general: The Griess reaction detects nitrite, a stable product of nitric oxide.

Series [2] deals with RAW264.7. Kind of series: Cytotoxicity against mouse RAW264.7 cells at 30 uM by MTT assay relative to control. In kind it is cell-based. The note with it: raw264.7, 30 µM. A general note: Tetrazolium assays rely on reduction of a dye to a coloured formazan, in cell work by metabolically active cells.
The test system of series [3] is RAW264.7. Kind of series: Inhibition of LPS-induced nitric oxide production in mouse RAW264.7 cells after 24 hrs by Griess assay relative to vehicle-treated control. In kind it is functional, cell-based. The conditions noted are these: RAW264.7, 24 h. Summed up:
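RAW 264.7 cells were seeded at 5×10^5 cells/mL. After 3 h they were pretreated with compound at a series of concentrations chosen from the screening results, then stimulated 24 h with 1 µg/mL LPS. Nitrite in the supernatant was read by the Griess reaction. IC50 came from the dose-dependent inhibition. Dexamethasone was the positive control.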

pIC50: −log10 of the molar value. A value given as a limit tells only on which side of the number the result lay.

Turning to `C[C@@]12CCC[C@@](C)(C(=O)O)[C@H]1C[C@H](O)[C@@]13C[C@@H](CC[C@@H]21)[C@@](O)(CO)C3`, in the series on RAW264.7 [1], the inhibition (commonly the share of the control response that was lost under treatment) at 30 µM turned out to be 90%. Besides, in the series with RAW264.7 [2], the Activity entry is given as “Non-toxic”. Besides, the pIC50 – broadly, the negative decadic logarithm of the IC50, by convention in mol/L – in the series on RAW264.7 [3] is 6.41.
Take `C[C@@]12CCC[C@@](C)(C(=O)O[C@@H]3O[C@H](CO)[C@@H](O)[C@H](O)[C@H]3O)[C@H]1C[C@H](O)[C@@]13C[C@@H](CC[C@@H]21)[C@@H](CO)C3`: the Activity result in the series with RAW264.7 [2] is reported as “Non-toxic”. The same compound had a pIC50 in the series on RAW264.7 [3] of under 4.52.
For the compound `C[C@@]12CCC[C@@](C)(C(=O)O[C@@H]3O[C@H](CO)[C@@H](O)[C@H](O)[C@H]3O)[C@H]1C[C@H](O)[C@]13C=C(CO)[C@H](CC[C@@H]21)C3`, in the series on RAW264.7 [1], the inhibition at 30 µM was determined as 90%. For the same compound, in the series with RAW264.7 [2], the Activity entry is “Non-toxic”. Besides, the negative-log IC50 (pIC50) in the series with RAW264.7 [3] is 8.00.
As for `C[C@@]12CCC[C@@](C)(C(=O)O[C@@H]3O[C@H](CO)[C@@H](O)[C@H](O)[C@H]3O)[C@H]1CC[C@@]13C[C@@H](CC[C@H]12)[C@@](O)(CO)C3`, the Activity result in the series on RAW264.7 [2] is listed as “Non-toxic”. Also, the negative-log IC50 (pIC50) with RAW264.7 [3] is under 4.52.
Turning to `CC1(C)CCC[C@]2(C)[C@@H]1CC[C@@]13C[C@@H](CC[C@H]12)[C@@](O)(CO)C3`, the inhibition at 30 µM in the series with RAW264.7 [1] turned out to be 70.4%. Moreover, the Activity entry in the series with RAW264.7 [2] is given as “Non-toxic”. Further, in the series with RAW264.7 [3], the pIC50 was 4.77.
Taken in the same sequence, the figures for `CC1(C)CCC[C@]2(C)[C@@H]1CC[C@@]13C[C@@H](CC[C@H]12)[C@](O)(CO)C3` were 70.4%, “Non-toxic” and 5.21.
For `C[C@@]12CCC[C@@](C)(C(=O)O)[C@H]1CC[C@@]13C[C@@H](CC[C@H]12)[C@](O)(CO)C3`, in that order: 70.4%, “Non-toxic” and 4.84.
Taken in the same sequence, the figures for `C[C@@]12CCC[C@@](C)(C=O)[C@H]1CC[C@@]13C[C@@H](CC[C@H]12)[C@](O)(CO)C3` were 90%, “Non-toxic” and 6.49.
